Molecules are shown by their SMILES. Where “and” joins values, the source holds several entries; their conditions need not be identical. Equal values may be shown once.

Test [1] has as its target T1, xanthine oxidase (XO) (Homo sapiens, UniProt P47989). Nature of the test: Kinetics of xanthine oxidase inhibition. The test is classed as biochemical. The settings on record: for V max: XO alone 2.25 / 2.21; for K m: XO alone Km 40.
The test system of test [2] is A498 (kidney carcinoma). The test is described as follows: Antiproliferative SRB assay, A-498. It is filed as cell-based, human. The conditions noted are these: for IC50: Homo sapiens, A498, 72 h, read-out: pIC50 A-498 (converted); for Selectivity index (SI) A498: IC50 BALB/3T3 / IC50 A498.
In test [3] the test system is HepG-2 (hepatocellular carcinoma). The test is described as follows: Antiproliferative SRB assay, HepG2. The test is classed as cell-based, human. The settings on record: for IC50: Homo sapiens, HepG2, 72 h, read-out: pIC50 HepG2 (converted); for Selectivity index (SI) HepG2: IC50 BALB/3T3 / IC50 HepG2.
For test [4], the system named is MDA-MB-231 (breast adenocarcinoma). The test is described as follows: Antiproliferative SRB assay, MDA-MB-231. The test is classed as cell-based, human. The settings on record: for IC50: Homo sapiens, MDA-MB-231, 72 h, read-out: pIC50 MDA-MB-231 (converted); for Selectivity index (SI) MDA-MB-231: IC50 BALB/3T3 / IC50 MDA-MB-231.
Test [5] relates to MV4-11 cell line. The test is described as follows: Antiproliferative MTT assay, MV4-11. The test is classed as cell-based. The settings on record: Homo sapiens, MV4-11, read-out: Anti-proliferative IC50 MV4-11. The method, boiled down:
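MV4-11 cells grown in RPMI 1640 with stable glutamine, 10% FBS, 1.0 mM sodium pyruvate and penicillin/streptomycin at 37 °C, 5% CO2. Seeded at 2000 cells/well, then treated after 24 h with test compound (DMSO stock of 10 mg mL−1 diluted in medium; 0.1–100 μg mL−1) for 72 h. MTT added for 4 h, formazan dissolved in DMF, A570 read. IC50 calculated.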
On the technique in general: Tetrazolium dyes change colour on reduction, which living cells bring about.

The subject of test [6] is MV4-11 cell line. The test is described as follows: Cell cycle analysis. The test is classed as cell-based. The settings on record: for Cell percentage SubG1: control 7.12 ± 0.569; for Cell percentage G2/M: control 20.98 ± 0.614; for Cell percentage S: control 24.54 ± 2.475; for Cell percentage G0/G1: control 45.40 ± 3.051.
Test [7] has as its target CDK6/Cyclin D3 (Homo sapiens, UniProt Q00534). The test is described as follows: In vitro CDK6 inhibitory assay. It is filed as biochemical.
In test [8] the target is VEGFR-2 (Homo sapiens, UniProt P35968). Nature of the test: In vitro VEGFR-2 kinase inhibitory assay. It is filed as biochemical.
Sequence of VEGFR-2 (P35968 20-1356): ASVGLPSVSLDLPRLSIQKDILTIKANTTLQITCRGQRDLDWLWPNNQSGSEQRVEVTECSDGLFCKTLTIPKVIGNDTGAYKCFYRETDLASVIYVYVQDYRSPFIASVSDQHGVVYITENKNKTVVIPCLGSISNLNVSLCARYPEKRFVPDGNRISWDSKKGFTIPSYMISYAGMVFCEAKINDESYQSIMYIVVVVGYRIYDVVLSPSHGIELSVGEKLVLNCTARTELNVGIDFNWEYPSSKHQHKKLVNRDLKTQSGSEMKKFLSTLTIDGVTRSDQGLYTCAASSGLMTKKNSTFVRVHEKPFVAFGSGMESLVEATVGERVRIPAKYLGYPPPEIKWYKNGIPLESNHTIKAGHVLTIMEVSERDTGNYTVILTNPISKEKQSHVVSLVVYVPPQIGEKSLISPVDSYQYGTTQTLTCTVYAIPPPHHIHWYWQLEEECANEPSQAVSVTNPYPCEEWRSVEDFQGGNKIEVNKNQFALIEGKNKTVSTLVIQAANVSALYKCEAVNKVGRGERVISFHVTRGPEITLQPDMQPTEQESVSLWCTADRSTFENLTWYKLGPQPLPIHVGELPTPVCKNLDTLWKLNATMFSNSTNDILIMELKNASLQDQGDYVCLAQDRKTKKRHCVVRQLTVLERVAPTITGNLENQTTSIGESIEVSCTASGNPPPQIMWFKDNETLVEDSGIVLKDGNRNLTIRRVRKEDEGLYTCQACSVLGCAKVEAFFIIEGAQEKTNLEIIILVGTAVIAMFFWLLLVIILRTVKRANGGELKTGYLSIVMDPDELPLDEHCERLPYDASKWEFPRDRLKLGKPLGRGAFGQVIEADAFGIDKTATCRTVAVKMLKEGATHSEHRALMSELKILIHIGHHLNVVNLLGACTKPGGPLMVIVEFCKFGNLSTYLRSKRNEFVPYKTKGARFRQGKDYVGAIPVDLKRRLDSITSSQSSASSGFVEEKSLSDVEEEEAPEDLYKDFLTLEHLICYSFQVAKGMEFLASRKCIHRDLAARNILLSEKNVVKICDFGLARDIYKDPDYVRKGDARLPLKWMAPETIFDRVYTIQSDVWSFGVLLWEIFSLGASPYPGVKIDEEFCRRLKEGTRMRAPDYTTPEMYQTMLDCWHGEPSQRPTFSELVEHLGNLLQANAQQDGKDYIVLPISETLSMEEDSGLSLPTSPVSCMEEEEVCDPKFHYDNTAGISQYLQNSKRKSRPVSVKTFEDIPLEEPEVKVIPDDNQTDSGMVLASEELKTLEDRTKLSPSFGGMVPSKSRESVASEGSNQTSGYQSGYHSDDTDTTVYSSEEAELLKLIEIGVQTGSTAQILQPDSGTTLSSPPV
In test [9] the target is T1, xanthine oxidase (XO). The test is described as follows: Xanthine oxidase inhibition assay. It is filed as biochemical.
Test [10] deals with MV4-11 cell line. The settings on record: MV4-11 cancer cell line; cited from earlier work.

T1 sequence (P47989 whole entry, species assumed): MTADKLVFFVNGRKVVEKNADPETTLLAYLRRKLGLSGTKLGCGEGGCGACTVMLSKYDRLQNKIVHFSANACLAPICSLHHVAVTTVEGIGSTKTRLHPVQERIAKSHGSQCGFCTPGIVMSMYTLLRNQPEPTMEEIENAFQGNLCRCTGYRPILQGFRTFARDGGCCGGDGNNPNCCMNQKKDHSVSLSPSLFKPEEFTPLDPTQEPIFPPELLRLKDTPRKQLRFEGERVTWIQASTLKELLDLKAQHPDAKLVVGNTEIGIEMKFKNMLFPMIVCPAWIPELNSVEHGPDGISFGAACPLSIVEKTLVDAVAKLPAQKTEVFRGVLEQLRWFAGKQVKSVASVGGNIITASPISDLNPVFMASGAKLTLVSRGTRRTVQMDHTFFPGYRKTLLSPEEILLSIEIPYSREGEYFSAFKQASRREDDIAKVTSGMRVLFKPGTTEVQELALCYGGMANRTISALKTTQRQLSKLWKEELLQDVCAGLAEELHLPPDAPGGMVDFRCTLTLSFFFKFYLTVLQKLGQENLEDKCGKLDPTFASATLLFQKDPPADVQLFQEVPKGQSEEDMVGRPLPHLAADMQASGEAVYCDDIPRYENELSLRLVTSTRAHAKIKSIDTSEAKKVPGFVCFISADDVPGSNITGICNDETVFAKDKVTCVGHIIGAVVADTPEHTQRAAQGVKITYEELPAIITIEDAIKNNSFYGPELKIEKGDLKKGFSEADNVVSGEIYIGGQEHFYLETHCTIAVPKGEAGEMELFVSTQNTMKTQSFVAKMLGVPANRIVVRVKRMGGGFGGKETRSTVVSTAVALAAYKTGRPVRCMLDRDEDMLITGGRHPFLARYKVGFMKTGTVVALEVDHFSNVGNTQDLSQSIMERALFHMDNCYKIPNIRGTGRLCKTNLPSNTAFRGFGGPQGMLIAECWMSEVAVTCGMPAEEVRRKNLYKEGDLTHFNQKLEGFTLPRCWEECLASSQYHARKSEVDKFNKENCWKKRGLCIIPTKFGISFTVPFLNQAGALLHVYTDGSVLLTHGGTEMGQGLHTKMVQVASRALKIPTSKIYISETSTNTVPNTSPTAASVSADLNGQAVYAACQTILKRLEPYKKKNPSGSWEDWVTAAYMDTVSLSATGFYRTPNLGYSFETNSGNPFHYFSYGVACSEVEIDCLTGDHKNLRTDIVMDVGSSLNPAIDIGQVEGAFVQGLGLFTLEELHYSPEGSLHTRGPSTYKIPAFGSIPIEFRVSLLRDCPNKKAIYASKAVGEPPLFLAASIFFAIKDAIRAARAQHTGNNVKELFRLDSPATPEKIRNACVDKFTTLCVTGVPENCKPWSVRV
Sequence of CDK6/Cyclin D3 (Q00534 whole entry): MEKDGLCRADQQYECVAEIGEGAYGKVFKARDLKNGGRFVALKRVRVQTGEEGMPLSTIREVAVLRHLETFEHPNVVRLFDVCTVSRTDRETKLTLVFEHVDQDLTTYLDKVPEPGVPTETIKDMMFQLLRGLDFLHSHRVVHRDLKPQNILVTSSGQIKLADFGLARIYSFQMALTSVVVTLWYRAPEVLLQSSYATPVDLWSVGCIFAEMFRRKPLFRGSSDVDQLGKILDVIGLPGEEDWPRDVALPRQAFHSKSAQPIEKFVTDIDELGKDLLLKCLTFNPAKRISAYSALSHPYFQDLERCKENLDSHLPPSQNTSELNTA
Sequence of CDK6/Cyclin D3 (P30281 whole entry partner): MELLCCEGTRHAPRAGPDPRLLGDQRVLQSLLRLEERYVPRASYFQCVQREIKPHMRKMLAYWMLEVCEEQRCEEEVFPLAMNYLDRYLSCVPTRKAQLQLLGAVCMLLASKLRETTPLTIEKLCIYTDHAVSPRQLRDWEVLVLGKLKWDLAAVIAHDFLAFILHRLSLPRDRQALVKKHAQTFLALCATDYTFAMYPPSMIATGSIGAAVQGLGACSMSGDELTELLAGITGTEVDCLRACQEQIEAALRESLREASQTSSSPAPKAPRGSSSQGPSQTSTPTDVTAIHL

For the molecule `Oc1ncnc2[nH]ncc12` [Allopurinol], in test [1] (Lineweaver–Burk plot), the “Type of XO inhibition” value is “mixed”. Besides, the V max in test [1] (inhibitor 0.1 μM) is 1.51; in [1] (inhibitor 1 μM) it was 1.33; in test [1] (inhibitor 10 μM) it was 0.55. Further, the figures for the K m in test [1] (inhibitor 0.1 μM), in test [1] (inhibitor 1 μM) and in test [1] (inhibitor 10 μM) were 50, 64 and 51, respectively.

Take `COc1ccc2c(c1)C(=O)C(=O)N2CCn1ncc2c(=O)[nH]cnc21` [6c, 1-[2-(1,5-Dihydro-4-oxopyrazolo[3,4-d]pyrimidin-1-yl)ethyl]5-methoxyindole-2,3-dione]: the IC50 in [2] was 30.2 µM; in [3], 93.3 µM; in test [4], 47.9 µM.

As for `COc1ccc2c(c1)C(=O)C(=O)N2CCn1cnc2c(N)ncnc21` [7c, 1-[2-(6-Amino-9H-purin-9-yl)ethyl]-2,3-dihydro-5-methoxy-1H-indole-2,3-dione], the IC50 in test [2] is 182 µM; in test [3] it was 77.6 µM; in [4], 135 µM.

Consider `Nc1ncnc2c1ncn2CCN1C(=O)C(=O)c2cc(Cl)ccc21` [7b, 1-[2-(6-Amino-9H-purin-9-yl)ethyl]-5-chloro-2,3-dihydro-1H-indole-2,3-dione], for which, in test [2], the IC50 was 52.5 µM and the “Selectivity index (SI) A498” value turned out to be 1.37. In addition, in test [3], the IC50 is 6.03 µM and the “Selectivity index (SI) HepG2” value is given as 11.89. Further, in [4], the IC50 was 19.5 µM and the “Selectivity index (SI) MDA-MB-231” value was determined as 3.64. Further, in test [5], the IC50 is 11.8 µM. For the same molecule, the “Increase in S phase relative to control” value in [6] (MV4-11, 10 μg mL^−1, p < 0.05) turned out to be 1.49 fold. In test [6] (MV4-11, 10 μg mL^−1), the “Cell percentage SubG1” value is 6.15 ± 2.74% and 6.15 ± 2.739%; the “Cell percentage G2/M” value came to 13.32 ± 2.763%; the “Cell percentage S” value was found to be 36.66 ± 4.326%; the “Cell percentage G0/G1” value turned out to be 44.36 ± 4.193%. The molecule further had an IC50 in [7] of 1.51 µM. In [8], the IC50 was 0.513 µM. In addition, the IC50 in test [9] was 66.1 µM.

With `O=C1C(=O)N(CCn2ncc3c(=O)[nH]cnc32)c2ccc(Cl)cc21` [6b, 5-Chloro-1-[2-(1,5-dihydro-4-oxopyrazolo[3,4-d]pyrimidin-1-yl)ethyl]indole-2,3-dione], in [2], the IC50 is 16.2 µM and the “Selectivity index (SI) A498” value amounted to 2.03. Further, in test [3], the IC50 was 15.1 µM and the “Selectivity index (SI) HepG2” value is listed as 2.15. In addition, in test [4], the IC50 is 13.2 µM and the “Selectivity index (SI) MDA-MB-231” value was determined as 2.49. Besides, the IC50 in [5] was determined as 5.85 µM. Also, in test [6] (MV4-11, 1 μg mL^−1), the “Cell percentage SubG1” value is 3.48 ± 1.178%, the “Cell percentage G2/M” value came out at 17.67 ± 1.285%, the “Cell percentage S” value is given as 27.15 ± 3.651% and the “Cell percentage G0/G1” value stood at 50.37 ± 4.619%.

As for `Nc1ncnc2c1ncn2CCN1C(=O)C(=O)c2ccccc21` [7a, 1-[2-(6-Amino-9H-purin-9-yl)ethyl]-2,3-dihydro-1H-indole-2,3-dione], the IC50 in test [4] was 209 µM.

For `NC(=S)N/N=C1\C(=O)N(CCn2cnc3c(N)ncnc32)c2ccc(F)cc21` [9d, (2Z)-2-{5-Fluoro-2-oxo-1-[2-(6-aminopurine-9-yl)ethyl]-1,2-dihydro-3H-indol-3-ylidene}hydrazine-1-carbothioamide], the IC50 in [3] was 56.2 µM.

Regarding `O=C1C(=O)N(CCn2ncc3c(=O)[nH]cnc32)c2ccc(F)cc21` [6d, 5-Fluoro-1-[(2-(1,5-dihydro-4-oxopyrazolo[3,4-d]pyrimidin-1-yl)ethyl)]indole-2,3-dione], the IC50 in test [2] is 38.9 µM; in [3], 61.7 µM; in test [4] it was 47.9 µM.

As to `CNC(=O)c1cc(Oc2ccc(NC(=O)Nc3ccc(Cl)c(C(F)(F)F)c3)cc2)ccn1` [Sorafenib, reference compound], the IC50 in test [2] is 63.1 µM; in [3], 44.7 µM; in [4], 81.3 µM.

With `NC(=S)N/N=C1\C(=O)N(CCn2ncc3c(=O)[nH]cnc32)c2ccc(Cl)cc21` [8b, (2Z)-2-{5-Chloro-2-oxo-1-[2-(4-oxo-1,5-dihydropyrazolo[3,4-d]pyrimidin-1-yl)ethyl]-1,2-dihydro-3H-indol-3-ylidene}hydrazine-1-carbothioamide], the IC50 in [2] was 14.1 µM; in test [3] it was 13.2 µM; in [4], 53.7 µM; in [7], 0.0676 µM; in test [8], 0.0708 µM; in [9] it was 21.9 µM. Further, the “Selectivity index (SI) A498” value in test [2] is 2.45. Besides, the “Selectivity index (SI) HepG2” value in test [3] was 2.60. Besides, the “Selectivity index (SI) MDA-MB-231” value in test [4] is on record as 0.63.

For the molecule `O=C1C(=O)N(CCn2ncc3c(=O)[nH]cnc32)c2ccccc21` [6a, 1-[2-(1,5-Dihydro-4-oxopyrazolo[3,4-d]pyrimidin-1-yl)ethyl] indole-2,3-dione], the IC50 in test [2] is 58.9 µM; in test [3] it was 151 µM; in test [4], 91.2 µM; in [7], 0.603 µM; in test [8] it was 0.309 µM; in [9] it was 43.7 ± 5.51 µM.

Turning to `CC(=O)c1c(C)c2cnc(Nc3ccc(N4CCNCC4)cn3)nc2n(C2CCCC2)c1=O` [Palbociclib], the “Cell cycle arrest phase” value in test [10] is “cell cycle arrest at the G1 phase”.

As for `Nc1ncnc2c1ncn2CCN1C(=O)C(=O)c2cc(F)ccc21` [7d, 1-[2-(6-Amino-9H-purin-9-yl)ethyl]-2,3-dihydro-5-fluoro-1H-indole-2,3-dione], the values for the IC50 in test [2], in test [3] and in test [4] were 166 µM, 17.4 µM and 83.2 µM, respectively.

As for `NC(=S)N/N=C1\C(=O)N(CCn2ncc3c(=O)[nH]cnc32)c2ccc(F)cc21` [8d, (2Z)-2-{5-Fluoro-2-oxo-1-[2-(4-oxo-1,5-dihydropyrazolo[3,4-d]pyrimidin-1-yl)ethyl]-1,2-dihydro-3H-indol-3-ylidene}hydrazine-1-carbothioamide], the IC50 in test [2] was 105 µM; in test [3], 25.1 µM.

The record behind these values is article PMC12377214 (RSC Advances, 2025).
